Active and inactive are the calls of the source. The rule behind the calls is not given here. *1 amine or outer side, *2 acyl side, *3 side chain or, on linkers, in order; H or OH if unused. Where a SMILES comes first, the peptide text is derived from it. Bridges are numbered along the chain shown (N, C = ends). [ ]: non-standard residue; d: D form. The star is where a group is joined. ξ: configuration not given here. X1 = CC(=O)O[C@@]12COC1C[C@H](O)[C@@]1(C)C(=O)[C@H](O)C3=C(C)[C@@H](OC(=O)[C@H](O)[C@@H](NC(=O)[*:1])c4ccccc4)C[C@@](O)([C@@H](O[*:2])C21)C3(C)C; ξD = NC(CC(=O)O)C(=O)O; OtBu = CC(C)(C)O*
Experiments:
KB = assay: Cytotoxicity against human KB cells after 72 hrs; type: cell-based; conditions: for Activity: human, kb; for IC50: Homo sapiens, KB
Summary of the method: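 Cell proliferation measured after 72 h incubation with compound. IC50 is the drug concentration that inhibits proliferation by 50%. Run by an established literature protocol.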

Tubulin (Homo sapiens) = Tubulin (Homo sapiens) (UniProt P68371+Q9H4B7+P0DPH7+P68366+Q13509+Q71U36+P04350+Q3ZCM7+P07437+P68363+Q9BQE3+Q6PEY2+Q13885+Q9BVA1+Q9BUF5); assay: (§1) Tubulin interaction assessed as inhibition of cold-induced microtubule disassembly; type: protein-complex assay
Summary of the method: (§2)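 Microtubular protein was purified from mammalian brain. The assay followed the rate of microtubule disassembly. IC50 is the concentration that inhibits that rate by 50%. Run by an established literature protocol.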

Tubulin = assay: as §1; type: protein-complex assay, Homo sapiens; summary of the method: as §2

Compound	Activity (Tubulin (Homo sapiens))	IC50 (Tubulin) [nM]	Activity (KB)	IC50 (KB) [nM]
CC(=O)O[C@@]12COC1C[C@H](O)[C@@]1(C)C(=O)[C@H](O)C3=C(C)[C@@H]4C[C@@](O)([C@@H](OC(=O)c5cccc(c5)NC(=O)CNC(=O)CNC(=O)[C@@H]5CCCN5C(=O)[C@H](C(C)C)NC(=O)N[C@@H](c5ccccc5)[C@@H](O)C(=O)O4)C21)C3(C)C (some centres undefined)	–	–	Non-toxic	–
CC(=O)O[C@@]12COC1C[C@H](O)[C@@]1(C)C(=O)[C@H](O)C3=C(C)[C@@H]4C[C@@](O)([C@@H](OC(=O)CNC(=O)C(CC(=O)OC(C)(C)C)NC(=O)CNC(=O)CNC(=O)[C@@H]5CCCN5C(=O)[C@H](C(C)C)NC(=O)N[C@@H](c5ccccc5)[C@@H](O)C(=O)O4)C21)C3(C)C (some centres undefined) (VPGG[ξD](OtBu)G; linker N-C via X1)	–	–	Non-toxic	–
CC(=O)O[C@@]12COC1C[C@H](O)[C@@]1(C)C(=O)[C@H](O)C3=C(C)[C@@H](OC(=O)[C@H](O)[C@@H](NC(=O)OC(C)(C)C)c4ccccc4)C[C@@](O)([C@@H](OC(=O)CNC(=O)CN)C21)C3(C)C (some centres undefined)	inactive	–	Not Active	–
CC(=O)O[C@@]12COC1C[C@H](O)[C@@]1(C)C(=O)[C@H](O)C3=C(C)[C@@H](OC(=O)[C@H](O)[C@@H](NC(=O)OC(C)(C)C)c4ccccc4)C[C@@](O)([C@@H](OC(=O)CN)C21)C3(C)C (some centres undefined)	–	51000	–	> 10000
CC(=O)O[C@@]12COC1C[C@H](O)[C@@]1(C)C(=O)[C@H](O)C3=C(C)[C@@H]4C[C@@](O)([C@@H](OC(=O)CNC(=O)CNC(=O)[C@@H]5CCCN5C(=O)[C@H](C(C)C)NC(=O)N[C@@H](c5ccccc5)[C@@H](O)C(=O)O4)C21)C3(C)C (some centres undefined)	–	–	Non-toxic	–
CC(=O)O[C@@]12COC1C[C@H](O)[C@@]1(C)C(=O)[C@H](O)C3=C(C)[C@@H](OC(=O)[C@H](O)[C@@H](NC(=O)NCC(=O)N[C@@H](CO)C(=O)N[C@@H](Cc4ccc(O)cc4)C(=O)O)c4ccccc4)C[C@@](O)([C@@H](OCc4ccccc4)C21)C3(C)C (some centres undefined)	–	1000	–	1050
COC(=O)[C@@H](CCSC)NC(=O)[C@H](Cc1ccccc1)NC(=O)[C@@H](NC(=O)N[C@@H](c1ccccc1)[C@@H](O)C(=O)O[C@H]1C[C@@]2(O)[C@@H](OCc3ccccc3)C3[C@]4(OC(C)=O)COC4C[C@H](O)[C@@]3(C)C(=O)[C@H](O)C(=C1C)C2(C)C)C(C)C (some centres undefined)	–	2600	–	–
COC(=O)[C@H](CCSC)NC(=O)[C@H](Cc1ccccc1)NC(=O)[C@@H](NC(=O)N[C@@H](c1ccccc1)[C@@H](O)C(=O)O[C@H]1C[C@@]2(O)[C@@H](OCc3ccccc3)C3[C@]4(OC(C)=O)COC4C[C@H](O)[C@@]3(C)C(=O)[C@H](O)C(=C1C)C2(C)C)C(C)C (some centres undefined)	–	–	–	1100
CC(=O)O[C@@]12COC1C[C@H](O)[C@@]1(C)C(=O)[C@H](O)C3=C(C)[C@@H](OC(=O)[C@H](O)[C@@H](NC(=O)NCC(=O)N[C@@H](COCc4ccccc4)C(=O)N[C@@H](Cc4ccc(OCc5ccccc5)cc4)C(=O)OCc4ccccc4)c4ccccc4)C[C@@](O)([C@@H](OCc4ccccc4)C21)C3(C)C (some centres undefined)	inactive	–	–	90
CC(=O)O[C@@]12COC1C[C@H](O)[C@@]1(C)C(=O)[C@H](O)C3=C(C)[C@@H](OC(=O)[C@H](O)[C@@H](NC(=O)OC(C)(C)C)c4ccccc4)C[C@@](O)([C@@H](OC(=O)CNC(=O)Oc4ccccc4)C21)C3(C)C (some centres undefined)	inactive	–	–	90

Continued, in another order:

Activity (Tubulin (Homo sapiens))	IC50 (Tubulin) [nM]	Compound	Activity (KB)	IC50 (KB) [nM]
inactive	–	CC(=O)O[C@@]12COC1C[C@H](O)[C@@]1(C)C(=O)[C@H](O)C3=C(C)[C@@H](OC(=O)[C@H](O)[C@@H](NC(=O)OC(C)(C)C)c4ccccc4)C[C@@](O)([C@@H](OC(=O)[C@@H]4CCCN4C(=O)CNC(=O)CN)C21)C3(C)C (some centres undefined)	Not Active	–
–	500	CC(=O)O[C@@]12COC1C[C@H](O)[C@@]1(C)C(=O)[C@H](O)C3=C(C)[C@@H](OC(=O)C(O)[C@@H](NC(=O)N[C@H](C(=O)N4CCC[C@H]4C(=O)NCC(=O)NCC(=O)OCc4ccccc4)C(C)C)c4ccccc4)C[C@@](O)([C@@H](OC(=O)c4cccc([N+](=O)[O-])c4)C21)C3(C)C (some centres undefined)	–	> 10000
–	500	CC(=O)O[C@@]12CO[C@@H]1C[C@H](O)[C@@]1(C)C(=O)[C@H](O)C3=C(C)[C@@H](OC(=O)[C@H](O)[C@@H](NC(=O)OC(C)(C)C)c4ccccc4)C[C@@](O)([C@@H](OC(=O)c4ccccc4)[C@H]21)C3(C)C [DOCETAXEL]	–	0.1
–	600	CC(=O)O[C@@]12COC1C[C@H](O)[C@@]1(C)C(=O)[C@H](O)C3=C(C)[C@@H](OC(=O)C(O)C(NC(=O)N[C@H](C(=O)N4CCC[C@H]4C(=O)NCC(=O)O)C(C)C)c4ccccc4)C[C@@](O)([C@@H](OCc4ccccc4)C21)C3(C)C (some centres undefined)	–	> 10000
–	1000	CC(=O)O[C@@]12COC1C[C@H](O)[C@@]1(C)C(=O)[C@H](O)C3=C(C)[C@@H](OC(=O)C(O)[C@@H](NC(=O)N[C@H](C(=O)N4CCC[C@H]4C(=O)NCC(=O)NCC(=O)O)C(C)C)c4ccccc4)C[C@@](O)([C@@H](OC(=O)c4cccc(N)c4)C21)C3(C)C (some centres undefined)	–	> 10000
inactive	–	CC(=O)O[C@@]12COC1C[C@H](O)[C@@]1(C)C(=O)[C@H](O)C3=C(C)[C@@H](OC(=O)[C@H](O)[C@@H](NC(=O)OC(C)(C)C)c4ccccc4)C[C@@](O)([C@@H](OC(=O)[C@@H](NC(=O)[C@@H]4CCCN4C(=O)CNC(=O)CN)C(C)C)C21)C3(C)C (some centres undefined)	Not Active	–
–	800	CC(=O)O[C@@]12COC1C[C@H](O)[C@@]1(C)C(=O)[C@H](O)C3=C(C)[C@@H](OC(=O)[C@H](O)[C@@H](NC(=O)N[C@H](C(=O)OCc4ccccc4)C(C)C)c4ccccc4)C[C@@](O)([C@@H](OCc4ccccc4)C21)C3(C)C (some centres undefined)	–	4
